According to ChEMBL document CHEMBL1165950, “Design and synthesis of new potent anticancer pyrazoles with high FLT3 kinase inhibitory selectivity” (Bioorg Med Chem, 2010):

What was measured:
Assay type in all cases: functional
A549 = assay: Growth inhibition of human A549 cells after 48 hrs by sulforhodamine B assay; conditions: A549, 48 h
Procedure, shortened: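 NCI five-dose SRB assay in RPMI 1640 with 5% FBS and 2 mM L-glutamine. Cells were preincubated 24 h, then exposed 48 h at 37 °C to five concentrations (10-fold or half-log serial dilutions from DMSO stocks). TCA fixation, SRB staining, and absorbance at 515 nm followed. IC50 was taken where [(Ti−Tz)/(C−Tz)]×100 = 50, with Tz as time-zero cell density.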

SF-295 [1] = assay: Growth inhibition of human SF295 cells after 48 hrs by sulforhodamine B assay; conditions: SF-295, 48 h; for CC50: read-out: LC50 (the source's name)
Procedure, shortened: (§1)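 NCI 60-cell screen, five-dose mode. Cells grown in RPMI 1640 with 5% FBS and 2 mM L-glutamine and plated at 5000-40,000 cells/well according to doubling time. After 24 h preincubation, a Tz plate was TCA-fixed. Five concentrations (10-fold or 1/2 log dilutions) were applied for 48 h at 37 °C. SRB staining read at 515 nm. IC50 taken from [(Ti-Tz)/(C-Tz)]×100 = 50.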

SNB-19 = assay: Cytotoxicity against human SNB19 cells assessed as cell growth at 10 uM after 48 hrs by sulforhodamine B assay; conditions: SNB-19, 48 h, read-out: Activity
COLO 205 [2] = assay: Cytotoxicity against human COLO205 cells assessed as cell growth at 100 nM after 48 hrs by sulforhodamine B assay; conditions: COLO 205, 48 h, read-out: Activity
BT-549 = assay: Cytotoxicity against human BT549 cells assessed as cell growth at 10 uM; conditions: read-out: Activity
Procedure, shortened: (§2)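 Single-dose NCI-60 screen at 10 µM. Cells were grown in RPMI 1640 with 5% FBS and 2 mM L-glutamine, then treated for 48 h at 37 °C. Protein was measured by SRB staining with absorbance at 515 nm. Percentage growth was recorded, and inhibition percentage was calculated as 100 minus growth percentage.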

K562 = assay: Growth inhibition of human K562 cells after 48 hrs by sulforhodamine B assay; conditions: K562, 48 h; procedure, shortened: as §1
[3] = Cytotoxicity against human Hs 578T cells assessed as cell growth at 10 uM; conditions: read-out: Activity; procedure, shortened: as §2
M14 [4] = assay: Cytotoxicity against human M14 cells assessed as cell growth at 10 uM after 48 hrs by sulforhodamine B assay; conditions: M14, 48 h, read-out: Activity
KM12 = assay: Cytotoxicity against human KM12 cells assessed as cell growth at 100 nM after 48 hrs by sulforhodamine B assay; conditions: KM12, 48 h, read-out: Activity
TK-10 [5] = assay: Cytotoxicity against human TK10 cells assessed as cell growth at 10 uM; conditions: read-out: Activity
Procedure, shortened: (§3)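 NCI-60 screen: cells grown in RPMI 1640 with 5% FBS and 2 mM L-glutamine, plated at 5000–40,000 cells/well according to doubling time, and preincubated 24 h at 37 °C, 5% CO2. The single 10 µM dose (DMSO stock) was added, then incubated 48 h. Cells were TCA-fixed and stained with 0.4% SRB, read at 515 nm, and growth % calculated against time-zero and control plates.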

SK-OV-3 [6] = assay: Cytotoxicity against human SKOV3 cells assessed as cell growth at 0.01 uM after 48 hrs by sulforhodamine B assay; conditions: SK-OV-3, 48 h, read-out: Activity
SN12C = assay: Cytotoxicity against human SN12C cells assessed as cell growth at 1 uM after 48 hrs by sulforhodamine B assay; conditions: read-out: Activity
SK-MEL-5 [7] = assay: Cytotoxicity against human SK-MEL-5 cells assessed as cell growth at 10 uM after 48 hrs by sulforhodamine B assay; conditions: SK-MEL-5, 48 h, read-out: Activity
SK-OV-3 [8] = assay: Cytotoxicity against human SKOV3 cells assessed as cell growth at 10 uM after 48 hrs by sulforhodamine B assay; conditions: SK-OV-3, 48 h, read-out: Activity
COLO 205 [9] = assay: Cytotoxicity against human COLO205 cells assessed as cell growth at 10 uM; conditions: read-out: Activity; procedure, shortened: as §2
TK-10 [10] = assay: Cytotoxicity against human TK10 cells assessed as cell growth at 0.001 uM after 48 hrs by sulforhodamine B assay; conditions: TK-10, 48 h, read-out: Activity
HCT-116 = assay: Cytotoxicity against human HCT116 cells assessed as cell growth at 0.001 uM after 48 hrs by sulforhodamine B assay; conditions: HCT-116, 48 h, read-out: Activity
SW-620 [11] = assay: Cytotoxicity against human SW620 cells assessed as cell growth at 10 uM after 48 hrs by sulforhodamine B assay; conditions: SW-620, 48 h, read-out: Activity
NCI-H522 [12] = assay: Growth inhibition of human NCI-H522 cells after 48 hrs by sulforhodamine B assay; conditions: NCI-H522, 48 h; for CC50: read-out: LC50 (the source's name); procedure, shortened: as §1
NCI-H522 [13] = assay: Cytotoxicity against human NCI-H522 cells assessed as cell growth at 1 uM after 48 hrs by sulforhodamine B assay; conditions: NCI-H522, 48 h, read-out: Activity
SK-MEL-5 [14] = assay: Cytotoxicity against human SK-MEL-5 cells assessed as cell growth at 0.01 uM after 48 hrs by sulforhodamine B assay; conditions: SK-MEL-5, 48 h, read-out: Activity
SF-295 [15] = assay: Cytotoxicity against human SF295 cells assessed as cell growth at 1 uM after 48 hrs by sulforhodamine B assay; conditions: SF-295, 48 h, read-out: Activity
ACHN = assay: Cytotoxicity against human ACHN cells assessed as cell growth at 10 uM; conditions: read-out: Activity; procedure, shortened: as §2
OVCAR-3 = assay: Cytotoxicity against human OVCAR-3 cells assessed as cell growth at 0.01 uM after 48 hrs by sulforhodamine B assay; conditions: OVCAR-3, 48 h, read-out: Activity
OVCAR-5 = assay: Cytotoxicity against human OVCAR5 cells assessed as cell growth at 1 uM after 48 hrs by sulforhodamine B assay; conditions: OVCAR-5, 48 h, read-out: Activity
M14 [16] = assay: Cytotoxicity against human M14 cells assessed as cell growth at 10 uM; conditions: read-out: Activity; procedure, shortened: as §3
SK-MEL-5 [17] = assay: Cytotoxicity against human SK-MEL-5 cells assessed as cell growth at 100 nM after 48 hrs by sulforhodamine B assay; conditions: SK-MEL-5, 48 h, read-out: Activity
SW-620 [18] = assay: Cytotoxicity against human SW620 cells assessed as cell growth at 10 uM; conditions: read-out: Activity; procedure, shortened: as §3
HOP-62 = assay: Cytotoxicity against human HOP62 cells assessed as cell growth at 10 uM after 48 hrs by sulforhodamine B assay; conditions: HOP-62, 48 h, read-out: Activity
[19] = Cytotoxicity against human RPMI8266 cells assessed as cell growth at 100 nM after 48 hrs by sulforhodamine B assay; conditions: read-out: Activity
IGROV-1 = assay: Cytotoxicity against human IGROV1 cells assessed as cell growth at 1 uM after 48 hrs by sulforhodamine B assay; conditions: IGROV-1, 48 h, read-out: Activity
MDA-MB-231 = assay: Cytotoxicity against human MDA-MB-231 cells assessed as cell growth at 0.01 uM after 48 hrs by sulforhodamine B assay; conditions: MDA-MB-231, 48 h, read-out: Activity
T47D = assay: Cytotoxicity against human T47D cells assessed as cell growth at 10 uM; conditions: read-out: Activity; procedure, shortened: as §3

## COc1cc(C)cc(-c2c(-c3ccnc(-c4ccc(C(C)=O)cc4)c3)cnn2CC#N)c1
A549
  GI50: 3.68 µM
  LC50: > 100 µM
  TGI: > 100 µM
SF-295 [1]
  GI50: 5.84 µM
  TGI: > 100 µM
  CC50: > 100 µM
SNB-19
  growth at 10 µM: 66%
COLO 205 [2]
  growth at 0.1 µM: 102%
BT-549
  growth at 10 µM: 60%
K562
  GI50: 0.795 µM
  LC50 (50% net cell kill): > 100 µM
  TGI: > 100 µM
[3]
  growth at 10 µM: 88.5%
M14 [4]
  growth at 10 µM: 2%
KM12
  growth at 0.1 µM: 85%
TK-10 [5]
  growth at 10 µM: 72.6%
SK-OV-3 [6]
  growth at 0.01 µM: 98%
SN12C
  growth at 1 µM: 28%
SK-MEL-5 [7]
  growth at 10 µM: -35%
SK-OV-3 [8]
  growth at 10 µM: 27%
COLO 205 [9]
  growth at 10 µM: 42.6%
TK-10 [10]
  growth at 0.001 µM: 103%
HCT-116
  growth at 0.001 µM: 97%
SW-620 [11]
  growth at 10 µM: 14%
NCI-H522 [12]
  GI50: 1.93 µM
  TGI: 6.96 µM
  CC50: > 100 µM
NCI-H522 [13]
  growth at 1 µM: -14%
SK-MEL-5 [14]
  growth at 0.01 µM: 94%
SF-295 [15]
  growth at 1 µM: 39%
ACHN
  growth at 10 µM: 70%
OVCAR-3
  growth at 0.01 µM: 106%
OVCAR-5
  growth at 1 µM: 60%
M14 [16]
  growth at 10 µM: 50.5%
SK-MEL-5 [17]
  growth at 0.1 µM: 85%
SW-620 [18]
  growth at 10 µM: 56.1%
HOP-62
  growth at 10 µM: 11%
[19]
  growth at 0.1 µM: 88%
IGROV-1
  growth at 1 µM: 23%
MDA-MB-231
  growth at 0.01 µM: 95%
T47D
  growth at 10 µM: 45.6%

## Cc1cc(O)cc(-c2nn(CC#N)cc2-c2ccnc(-c3ccc(Oc4ccccc4)cc3)c2)c1
A549
  GI50: 2 µM
  LC50: 24.7 µM
  TGI: 5.07 µM
SF-295 [1]
  GI50: 4.42 µM
  TGI: 21.2 µM
  CC50: 75.2 µM
SNB-19
  growth at 10 µM: -93%
COLO 205 [2]
  growth at 0.1 µM: 99%
BT-549
  growth at 10 µM: 76.1%
K562
  GI50: 4.87 µM
  LC50 (50% net cell kill): > 100 µM
  TGI: 6.02 µM
[3]
  growth at 10 µM: 75.9%
M14 [4]
  growth at 10 µM: -94%
KM12
  growth at 0.1 µM: 85%
TK-10 [5]
  growth at 10 µM: 47.2%
SK-OV-3 [6]
  growth at 0.01 µM: 98%
SN12C
  growth at 1 µM: -57%
SK-MEL-5 [7]
  growth at 10 µM: -100%
SK-OV-3 [8]
  growth at 10 µM: -99%
COLO 205 [9]
  growth at 10 µM: 28.4%
TK-10 [10]
  growth at 0.001 µM: 91%
HCT-116
  growth at 0.001 µM: 95%
SW-620 [11]
  growth at 10 µM: -100%
NCI-H522 [12]
  GI50: 2.72 µM
  TGI: 10.4 µM
  CC50: 35.1 µM
NCI-H522 [13]
  growth at 1 µM: 2%
SK-MEL-5 [14]
  growth at 0.01 µM: 93%
SF-295 [15]
  growth at 1 µM: 30%
ACHN
  growth at 10 µM: 37.6%
OVCAR-3
  growth at 0.01 µM: 103%
OVCAR-5
  growth at 1 µM: 35%
M14 [16]
  growth at 10 µM: 55.1%
SK-MEL-5 [17]
  growth at 0.1 µM: 94%
SW-620 [18]
  growth at 10 µM: 53.9%
HOP-62
  growth at 10 µM: -93%
[19]
  growth at 0.1 µM: 88%
IGROV-1
  growth at 1 µM: -64%
MDA-MB-231
  growth at 0.01 µM: 84%
T47D
  growth at 10 µM: 14.2%
